Assay outcomes: PubChem, several laboratories
A selection: hits, their analogues and other compounds. The true share with any hit is near 2.4%.
m5-HT2A agonist – activates the mouse 5-HT2A serotonin receptor; activation, % at 7.6 µM; AID 624169; CHO-K1 mHTR2A beta-arrestin complementation, luminescence; percent of 30 µM serotonin response; P35363; actives 0.66% (n = 360,000);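 active = activation above a run cutoff, the mean activation of all tested compounds plus 3 SD, cut at about 14% in these data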;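 also: 0% = plate median of compound wells and 100% = 30 µM serotonin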
SR-BI uptake up – activators of SR-BI mediated HDL lipid uptake | CHO ldlA[mSR-BI] cells, DiI-HDL uptake fluorescence, 3 h; 100 = double the neutral-control signal | activation, % at 12.5 µM | actives 0.096% (n = 320,000) | AID 504775;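 active = mean replicate activation of at least 60% and every replicate at or above 60%; inconclusive = mean or all-replicate condition met, but not both; inactive = mean below 60% and not all replicates reaching 60%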;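 also: 0% = median plate neutral-control signal and 100% = twice that signal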
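Material: SR-BI-overexpressing, LDLR-lacking CHO cells; schedule: compound exposure 3 h, 37 °C; reagent: DiI-labelled HDL at 10 µg/mL final; technique: bottom-read fluorescence, 550/595 nm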
Calb FLC – affects C. albicans growth with fluconazole; AID 1979; actives 0.57% (n = 300,000); growth inhibition, % (no concentration beside the values); C. albicans CaCi-2 + fluconazole, Alamar Blue growth, 48 h;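 active = growth inhibition above about 58% in most replicates, limit read from the data, passing the limit was not always enough; inconclusive = exactly half the replicates above a set limit; inactive = most replicates below a set limit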;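 also: all wells also contain fluconazole at 8 µg/ml as a sub-toxic cotreatment; 0% = median of DMSO wells and 100% = median of geldanamycin control wells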
Insulin prom up – MIN6 insulin promoter up-regulation | actives 0.3% (n = 190,000) | z-score at 5 µM | MIN6 insulin promoter-GFP reporter, high-content imaging; hits give high values;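 active = z-score above 3 at 5 µM with at least 500 cells counted in the well; inconclusive = wells under 500 cells, flagged as cytotoxic or low count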
MIN6 prolif – MIN6 beta-cell proliferation induction | actives 0.29% (n = 330,000) | MIN6 cells proliferation, ATPlite luminescence, 48 h; cells starved in 0.2% serum; 100% = growth in 10% serum | proliferation, % at 10 µM;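 active = compounds whose signal lies at least 3.5 SD above the mean of all wells on their plate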;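 also: 0% = DMSO-treated cells in low-serum medium and 100% = 10% serum control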
SR-BI DiI inh – inhibitors of mouse SR-BI mediated HDL lipid uptake; Q61009; ldlA[mSR-BI] CHO cells, DiI-HDL uptake fluorescence, 3 h; inhibition, % at 12.5 µM; actives 0.96% (n = 320,000); AID 488896;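 active = mean replicate inhibition of at least 70% and a set share of replicates each scoring 70 or more; inconclusive = meets just one of the two criteria; inactive = fails both criteria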;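 also: 0% = median of neutral control wells and 100% = median of positive control wells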
Target sequence (Q61009 whole entry, looked up): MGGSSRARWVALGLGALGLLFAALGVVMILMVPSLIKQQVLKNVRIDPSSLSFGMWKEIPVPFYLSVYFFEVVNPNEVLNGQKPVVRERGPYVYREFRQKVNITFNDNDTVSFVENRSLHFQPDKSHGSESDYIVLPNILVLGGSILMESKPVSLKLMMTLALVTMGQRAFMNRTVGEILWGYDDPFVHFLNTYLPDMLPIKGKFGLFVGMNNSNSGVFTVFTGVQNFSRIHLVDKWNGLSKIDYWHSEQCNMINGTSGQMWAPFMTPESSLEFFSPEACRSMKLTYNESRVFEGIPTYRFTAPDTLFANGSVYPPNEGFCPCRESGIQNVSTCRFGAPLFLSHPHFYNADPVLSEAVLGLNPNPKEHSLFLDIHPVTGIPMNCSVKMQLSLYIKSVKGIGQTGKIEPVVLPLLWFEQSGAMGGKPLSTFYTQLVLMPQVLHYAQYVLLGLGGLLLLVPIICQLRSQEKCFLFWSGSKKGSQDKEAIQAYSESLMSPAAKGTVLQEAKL
The depositor's hits bear a star; ? = inconclusive; nt = not tested or not shown.

SMILES	m5-HT2A agonist	SR-BI uptake up	Calb FLC	Insulin prom up	MIN6 prolif	SR-BI DiI inh
O=C(CNc1ccc(Br)cc1)NC(=O)NC1CCCCC1	2	-13	nt	nt	-4	13
Cc1nc2c(C(=O)NCCC(C)C)c[nH]n2c(=O)c1Cl	9	14	-4	0.04	-3	-14
S=C1NC(c2ccccc2)=CC(c2ccccc2)N1 (configuration not stated)	-1	-82	45	-0.79	-5	82*
CN1CC(=O)N2C(c3cccc([N+](=O)[O-])c3)c3[nH]c4ccccc4c3C[C@H]2C1=O (some centres not stated)	-2	-80	10	nt	-4	80*
CCOc1ccc(OCc2ccc(C(=O)N3CCc4ccccc4C3)o2)cc1	15*	-13	1	-0.37	-3	13
CC1=C(CC/C(C)=N/NC(N)=S)C(C)(C)CCC1	1	-76	-23	nt	-6	76*
N=c1c2ccccc2nc2n1CCCCC2	1	nt	nt	nt	nt	nt
CCOC(=O)N1CCC(Nc2ncnc3c2cnn3-c2ccc(C)cc2C)CC1	15*	-33	29	-1.1	-1	33
Brc1ccc(Oc2nsnc2N2CCOCC2)cc1	2	-37	37	3.9*	-3	37
CCCOc1ccc(CNC(=S)Nc2ccccc2)cc1Cl	-2	-17	8	nt	-7	17
O=C(N/N=C/c1sc(N2CCOCC2)nc1-c1ccccc1)c1cccc(S(=O)(=O)N2CCOCC2)c1	-4	nt	98*	?	-6	nt
CC(C)S(=O)(=O)NC(=O)C1(C)CCN1C(=O)Cc1ccccc1 (configuration not stated)	-3	nt	nt	nt	nt	nt
C[C@H]1Cn2cnc(C(=O)Nc3ccc(CNC(=O)OC(C)(C)C)cc3)c2C(=O)N1	-3	nt	nt	nt	nt	nt
CN(c1ccc(C(=O)N2CCCCCC2)cc1)S(=O)(=O)c1ccc(Cl)cc1	3	-71	0	nt	-2	71*
COc1cc(C(=O)NCC2CCCO2)ccc1OCc1ccc(Cl)cc1Cl (configuration not stated)	-9	-79	14	nt	-4	79*
COc1ccccc1NC1=C(N2CCCCC2)C(=O)c2ccccc2C1=O	8	-21	93*	-0.96	0	21
O=C(NCCCN1CCN(c2ccccc2F)CC1)C1CCN(S(=O)(=O)c2cccs2)CC1	15*	-16	-13	-1.6	-3	16
COc1ccc(NC(=O)CSc2nc3ccccc3c(=O)n2CCNC(C)=O)c(OC)c1	-4	-12	?	0.28	-2	12
O=C1CCCCC(=O)[C@H](O)C[C@H](COCc2ccccc2)O1	-1	nt	nt	nt	nt	nt
Cc1ccc(NC2=C(N3CCCCC3)C(=O)c3ccccc3C2=O)cc1	3	-73	24	-1.4	-5	73*
Cc1cccc(NC2=NC(=S)N(c3cccc(C(=O)O)c3)C23CCCCC3)c1	0	-7	104*	0.35	3	7
COc1ccc(OC)c(NC(=O)C(C)OC(=O)c2cc3ccccc3[nH]2)c1 (configuration not stated)	7	-28	nt	nt	nt	28
COc1ccc(C/C(N)=N/OC(=O)CCc2ccccc2)cc1	-5	7	-6	nt	-2	-7
O=C(COC(=O)C1Cc2ccccc2CN1C(=O)c1ccccc1Cl)Nc1ccc(N2CCOCC2)cc1 (configuration not stated)	-4	-76	-3	0.41	0	76*
Cc1ccc(NC(=O)CCn2cccc2)cc1Cl	-4	-48	-3	3.2*	-1	48
SMILES	m5-HT2A agonist	SR-BI uptake up	Calb FLC	Insulin prom up	MIN6 prolif	SR-BI DiI inh
CN(C)CCNC(=O)c1ccc2nc([C@@H]3O[C@H](CO)[C@H](O)[C@H](O)[C@H]3O)[nH]c2c1	9	nt	nt	nt	nt	nt
C=CCNc1ncnc2c1cnn2-c1ccc(C)cc1C	-1	3	-10	0.53	-3	-3
Cc1ccccc1OCC(=O)OCC(=O)Nc1cc(S(=O)(=O)N2CCCCC2)ccc1Cl	2	20	4	nt	0	-20
CCc1nc(NCC2CC2)c2nnn(Cc3ccccc3)c2n1	5	nt	nt	nt	nt	nt
Cc1ccc(-c2cc(C(=O)Nc3cc(C)on3)c3ccccc3n2)cc1	-2	-74	-4	0.16	1	74*
CCc1nc2c(OCc3ccc(C#N)cc3)cccn2c1N(C)C(=O)c1cccs1	-3	nt	nt	nt	nt	nt
Cn1cccc1C(NC(=O)c1ccccc1)C(Cl)(Cl)Cl (configuration not stated)	5	-14	-13	nt	-1	14
CCn1ncc([N+](=O)[O-])c1C(=O)Nc1c(C)nn(Cc2ccc(F)cc2)c1C	-8	-11	3	-0.18	-2	11
COc1cccc(C(=O)Nc2ccc3c(cc2=O)[C@@H](NC(C)=O)CCc2cc(OC)c(OC)c(OC)c2-3)c1	16*	-3	9	nt	-5	3
Cc1nc2c(C(=O)NCCC(C)C)c[nH]n2c(=O)c1Cc1ccccc1F	13	8	85*	0.13	-4	-8
COc1ccc(-n2c(-c3ccc(Br)cc3)c[n+]3c2SC(C)C3)cc1 (configuration not stated)	4	13	88*	?	-6	-13
CCOC(=O)C1=C(C(=O)OCC)N(Cc2ccccc2)CCC1=O	2	6	nt	nt	nt	-6
COc1ccc(NC(=O)NNC(=O)c2cc3ccccc3cc2O)cc1	1	nt	86*	nt	-2	96*
Cc1cc(-c2n[nH]c(=S)n2Cc2ccco2)n(C)n1	0	61*	-9	0.05	-4	-61
COc1cccc(NC(=O)N2CCN(c3cccc(C)c3)C(C)C2)c1 (configuration not stated)	4	-26	32	-0.6	1	26
O=C1C=C(NCc2ccccc2)c2ccccc2C1=O	-2	-10	99*	-0.06	nt	10
C=CCNc1nc(Nc2ccc(OC)c(OC)c2)c2sc(-c3ccccc3)cc2n1	-5	nt	nt	nt	nt	nt
CCNC(=O)C1CCCN(C(=O)c2ccc(OC)c(OC)c2)CC1 (configuration not stated)	0	nt	nt	nt	nt	nt
COC(=O)c1cccc(NC(=O)/C=C/c2ccc([N+](=O)[O-])cc2)c1	0	-11	1	0.2	0	11
Cc1ccc(C)c(-c2nnc(NC(=O)c3ccco3)o2)c1	6	8	83*	nt	1	-8
COC(=O)C[C@@H]1CC[C@H](NC(=O)Nc2ccc(OC)cc2)[C@@H](CO)O1	2	nt	nt	nt	nt	nt
COC(=O)/C(=C(O)\C=C\c1ccccc1[N+](=O)[O-])c1nc2ccccc2[nH]1	-5	-89	-5	nt	0	89*
